From ChEMBL document CHEMBL3244388, “Synthesis and antihypertensive activity of 2-benzamido-1,2,3,4,6,7,12,12b-octahydroindolo[2,3-a]quinolizines” (J Med Chem, 1979) come the findings set out here.

Structures are written as SMILES. The source made the active and inactive calls. No cut-off for these calls is given here.

In data set [1] the test system is Rattus norvegicus. Briefly: Antihypertensive activity in spontaneous hypertensive rat assessed as change in systolic blood pressure at 50 mg/kg, po […] measured 2 hrs post last dose on day 3 by tail-cuff method relative to vehicle-treated control. It counts as functional, Artery. A digest of the protocol: (§1)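 Spontaneously hypertensive rats, pre-trained for 2 weeks; animals with baseline below 175 mmHg excluded. Oral dosing at 0 h on days 1, 2 and 3, six rats per group. After warming (20 min, 40 °C), systolic pressure was read by tail-cuff with microphone, 3–5 readings averaged. Readings at 0 h on days 1 and 3 and 2 h post-dose on day 3 were compared with 0-h controls by paired t test; a drop over 15 mmHg counted as active.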

Data set [2] concerns Rattus norvegicus. As to the kind of experiment: Antihypertensive activity in spontaneous hypertensive rat assessed as change in systolic blood pressure at 10 mg/kg, po […] measured 2 hrs post last dose on day 3 by tail-cuff method […]. It counts as functional, Artery. In short, it runs like this: as §1
The test system of data set [3] is Rattus norvegicus. As to the kind of experiment: Antihypertensive activity in spontaneous hypertensive rat assessed as change in systolic blood pressure at 5 mg/kg, po administered […] measured 2 hrs post last dose on day 3 by tail-cuff method relative to vehicle-treated control. It counts as functional, Artery. In short, it runs like this:
as §1

The species named for a further data set is Felis catus. As to the kind of experiment: Inhibition of cat spleen alpha-adrenergic receptor. It counts as tissue-based.
A further data set relates to Canis familiaris. As to the kind of experiment: Inhibition of alpha-adrenergic receptor in iv dosed dog. It counts as functional, organism-based. To be noted: Canis lupus familiaris.
Data set [4] relates to Rattus norvegicus. As to the kind of experiment: Antihypertensive activity in spontaneous hypertensive rat assessed as change in systolic blood pressure at 25 mg/kg, po administered […] measured 2 hrs post last dose on day 3 by tail-cuff method relative to vehicle-treated control. It counts as functional, Artery. A digest of the protocol:
as §1

Data set [5] deals with Rattus norvegicus. Briefly: Antihypertensive activity in spontaneous hypertensive rat assessed as change in systolic blood pressure at 15 mg/kg, po […] measured 2 hrs post last dose on day 3 by tail-cuff method relative to vehicle-treated control. It counts as functional, Artery. A digest of the protocol:
as §1

Data set [6] has as its system Rattus norvegicus. As to the kind of experiment: Toxicity in spontaneous hypertensive rat assessed as mortality at 50 mg/kg, po administered on […] measured 2 hrs post last dose on day 3. It counts as organism-based. Also on record: dose 50 mg/kg, route oral. To be noted: in vivo. In short, it runs like this: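 Genetically spontaneously hypertensive rats, each trained for 2 weeks to set baseline; animals below 175 mmHg were excluded. Groups of six were dosed orally at 0 h on days 1, 2 and 3. Systolic pressure was read by indirect tail-cuff after 20 min conditioning at 40 °C, 3–5 readings averaged, at 0 h on days 1 and 3 and 2 h post-dose on day 3.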

Turning to `CCn1c2c(c3ccccc31)CCN1CCC(NC)C[C@@H]21` (stereo partly drawn), the Activity with Rattus norvegicus [1] is reported as -30 mmHg.
Consider `Cl.O=C(NC1CCN(CCc2c[nH]c3ccccc23)CC1)c1ccccc1` [INDORAMIN HYDROCHLORIDE], for which the Activity with Rattus norvegicus [1] was -79 mmHg.
For `CCCNC1CCN2CCc3c([nH]c4ccccc34)[C@@H]2C1` (stereo partly drawn), the Activity with Rattus norvegicus [1] is 27 mmHg.
Take `CN(C(=O)c1ccccc1)[C@@H]1CCN2CCc3c([nH]c4ccccc34)[C@@H]2C1`: the Activity is given as -103 mmHg with Rattus norvegicus [1], -41 mmHg in the data set on Rattus norvegicus [2] and -19 mmHg in the data set on Rattus norvegicus [3]. Further, the inhibition result in the data set listed under Felis catus and with Canis familiaris was “Active” in each case.
Turning to `CN(C(=O)c1ccc(Cl)cc1)C1CCN2CCc3c([nH]c4ccccc34)[C@@H]2C1` (stereo partly drawn), the Activity in the data set with Rattus norvegicus [1] is -6 mmHg.
Still for that read-out and setting: the same measure for `COc1cccc(C(=O)N[C@@H]2CCN3CCc4c([nH]c5ccccc45)[C@@H]3C2)c1`: -18 mmHg; for `CNC1CCN2CCc3c([nH]c4ccccc34)[C@@H]2C1` (stereo partly drawn): -18 mmHg.
Consider `Cc1cccc(C(=O)N[C@H]2CCN3CCc4c([nH]c5ccccc45)[C@@H]3C2)c1`, for which the Activity in the data set on Rattus norvegicus [4] was -53 mmHg.
Same read-out and setting: the same measure for `O=C(Nc1ccccc1)N[C@H]1CCN2CCc3c([nH]c4ccccc34)[C@@H]2C1`: -6 mmHg.
The same measure, in the same setting: then `CN(C(=O)c1ccccc1Cl)C1CCN2CCc3c([nH]c4ccccc34)[C@@H]2C1` (stereo partly drawn), with -13 mmHg.
`O=C(N[C@@H]1CCN2CCc3c([nH]c4ccccc34)[C@@H]2C1)c1ccccc1Cl`: the Activity with Rattus norvegicus [1] is -26 mmHg.
Turning to `O=C(N[C@H]1CCN2CCc3c([nH]c4ccccc34)[C@@H]2C1)c1ccccc1Br`, the Activity in the data set on Rattus norvegicus [1] turned out to be 18 mmHg.
On the same count and under the same terms, the same measure for `Cc1ccc(C(=O)N[C@@H]2CCN3CCc4c([nH]c5ccccc45)[C@@H]3C2)cc1`: -18 mmHg; for `O=C(Nc1ccccc1)N[C@@H]1CCN2CCc3c([nH]c4ccccc34)[C@@H]2C1`: -22 mmHg.
For `CN(C(=O)c1ccccc1)[C@H]1CCN2CCc3c([nH]c4ccccc34)[C@@H]2C1`, in the data set on Rattus norvegicus [5], the Activity was -17 mmHg.
Consider `Cc1ccccc1C(=O)N(C)C1CCN2CCc3c([nH]c4ccccc34)[C@@H]2C1` (stereo partly drawn), for which the Activity in the data set on Rattus norvegicus [1] is listed as -44 mmHg.
As for `c1ccc(CNC2CCN3CCc4c([nH]c5ccccc45)[C@@H]3C2)cc1` (stereo partly drawn), the Activity with Rattus norvegicus [4] is on record as -8 mmHg; in the data set on Rattus norvegicus [1], -53 mmHg.
On to `CN(C(=O)c1ccc(F)cc1)C1CCN2CCc3c([nH]c4ccccc34)[C@@H]2C1` (stereo partly drawn), for which, in the data set on Rattus norvegicus [1], the Activity is given as -20 mmHg.
As for `NC1CCN2CCc3c([nH]c4ccccc34)[C@@H]2C1` (stereo partly drawn), in the data set with Rattus norvegicus [4], the Activity is -9.5 mmHg.
Regarding `CN(C(=O)c1cccc(C(F)(F)F)c1)C1CCN2CCc3c([nH]c4ccccc34)[C@@H]2C1` (stereo partly drawn), the Activity with Rattus norvegicus [4] was -56 mmHg; in the data set on Rattus norvegicus [1] it was -48 mmHg. Besides, the inhibition entry in the data set listed under Felis catus and in the data set on Canis familiaris was “Active” each time.
As for `O=C(N[C@@H]1CCN2CCc3c([nH]c4ccccc34)[C@@H]2C1)c1ccc2c(c1)OCO2`, the Activity with Rattus norvegicus [1] is on record as -52 mmHg.
Turning to `c1ccc2c3c([nH]c2c1)[C@@H]1CC(NC2CC2)CCN1CC3` (stereo partly drawn), the Activity in the data set on Rattus norvegicus [1] is recorded as -25 mmHg.
For the compound `CCn1c2c(c3ccccc31)CCN1CCC(N(C)C(=O)c3ccccc3)C[C@@H]21` (stereo partly drawn), the Activity in the data set on Rattus norvegicus [4] is -63 mmHg; in the data set with Rattus norvegicus [1], -67 mmHg.
`c1ccc(N[C@H]2CCN3CCc4c([nH]c5ccccc45)[C@@H]3C2)cc1`: in the data set on Rattus norvegicus [4], the Activity came to 5.75 mmHg.
For `CC(=O)NC1CCN2CCc3c([nH]c4ccccc34)[C@@H]2C1` (stereo partly drawn), the Activity with Rattus norvegicus [1] was -20 mmHg.
The same measure, in the same setting: then `O=C1c2ccccc2CN1[C@@H]1CCN2CCc3c([nH]c4ccccc34)[C@@H]2C1`, with 2 mmHg; and `O=C(NC1CCN2CCc3c([nH]c4ccccc34)[C@@H]2C1)c1ccco1` (stereo partly drawn), with 0 mmHg.
As for `CN(C(=O)c1cccc(F)c1)C1CCN2CCc3c([nH]c4ccccc34)[C@@H]2C1` (stereo partly drawn), the Activity is -76 mmHg in the data set on Rattus norvegicus [4] and -110 mmHg in the data set on Rattus norvegicus [1].
For the compound `CN(C#N)[C@@H]1CCN2CCc3c([nH]c4ccccc34)[C@@H]2C1`, the Activity with Rattus norvegicus [1] is -51 mmHg; in the data set on Rattus norvegicus [6], “Toxic”.
With `COc1ccc(C(=O)N(C)[C@@H]2CCN3CCc4c([nH]c5ccccc45)[C@@H]3C2)cc1`, the Activity in the data set with Rattus norvegicus [4] is -72 mmHg; with Rattus norvegicus [1] it was -50 mmHg; with Rattus norvegicus [2], -86 mmHg; with Rattus norvegicus [3] it was -53 mmHg. Besides, the inhibition result in the data set listed under Felis catus and with Canis familiaris was “Active” each time.
`CCNC1CCN2CCc3c([nH]c4ccccc34)[C@@H]2C1` (stereo partly drawn): in the data set on Rattus norvegicus [1], the Activity was -4 mmHg.
Regarding `c1ccc(CCNC2CCN3CCc4c([nH]c5ccccc45)[C@@H]3C2)cc1` (stereo partly drawn), the Activity in the data set on Rattus norvegicus [1] is recorded as -16 mmHg.
For `O=C(N[C@@H]1CCN2CCc3c([nH]c4ccccc34)[C@@H]2C1)c1ccc(F)cc1`, the Activity with Rattus norvegicus [4] is given as -24 mmHg.
With `Cl.O=C(N[C@@H]1CCN2CCc3c([nH]c4ccccc34)[C@@H]2C1)c1ccc([N+](=O)[O-])cc1`, the Activity in the data set with Rattus norvegicus [1] was 15 mmHg.
Consider `COc1ccc(C(=O)N[C@@H]2CCN3CCc4c([nH]c5ccccc45)[C@@H]3C2)cc1`, for which the Activity in the data set on Rattus norvegicus [4] is 10 mmHg.
For `O=C(N[C@@H]1CCN2CCc3c([nH]c4ccccc34)[C@@H]2C1)c1ccccc1`, the Activity in the data set with Rattus norvegicus [1] stood at 1 mmHg.
On to `O=C(N[C@@H]1CCN2CCc3c([nH]c4ccccc34)[C@@H]2C1)c1cccc(C(F)(F)F)c1`, for which, in the data set with Rattus norvegicus [1], the Activity is on record as -3 mmHg.
Take `CN(Cc1ccccc1)[C@@H]1CCN2CCc3c([nH]c4ccccc34)[C@@H]2C1`: the Activity in the data set with Rattus norvegicus [1] is recorded as -54 mmHg.
For the compound `O=C(c1ccccc1)N(C1CC1)C1CCN2CCc3c([nH]c4ccccc34)[C@@H]2C1` (stereo partly drawn), in the data set with Rattus norvegicus [1], the Activity is given as -26 mmHg.
Regarding `COc1cc(C(=O)N[C@@H]2CCN3CCc4c([nH]c5ccccc45)[C@@H]3C2)cc(OC)c1OC`, in the data set with Rattus norvegicus [4], the Activity is -25 mmHg.
Take `O=C(N[C@@H]1CCN2CCc3c([nH]c4ccccc34)[C@@H]2C1)c1ccccc1Br`: the Activity with Rattus norvegicus [1] is recorded as -24 mmHg.
As for `CN(C(=O)c1cccc(Cl)c1)C1CCN2CCc3c([nH]c4ccccc34)[C@@H]2C1` (stereo partly drawn), the Activity with Rattus norvegicus [4] is recorded as -54 mmHg; in the data set on Rattus norvegicus [1] it was -79 mmHg.
Turning to `O=C(N[C@@H]1CCN2CCc3c([nH]c4ccccc34)[C@@H]2C1)c1ccc(Cl)cc1`, in the data set on Rattus norvegicus [1], the Activity was -3 mmHg.
As to `Cc1ccccc1C(=O)N[C@@H]1CCN2CCc3c([nH]c4ccccc34)[C@@H]2C1`, in the data set with Rattus norvegicus [1], the Activity came to 13 mmHg.
For the compound `CCN(C(=O)c1ccccc1)C1CCN2CCc3c([nH]c4ccccc34)[C@@H]2C1` (stereo partly drawn), the Activity is -92 mmHg in the data set on Rattus norvegicus [4] and -83 mmHg in the data set on Rattus norvegicus [1].
Turning to `CCCN(C(=O)c1ccccc1)C1CCN2CCc3c([nH]c4ccccc34)[C@@H]2C1` (stereo partly drawn), the Activity in the data set with Rattus norvegicus [1] is -16 mmHg.
For the compound `Cc1ccc(C(=O)N[C@H]2CCN3CCc4c([nH]c5ccccc45)[C@@H]3C2)cc1`, the Activity in the data set on Rattus norvegicus [4] was -32 mmHg.
With `Nc1ccc(C(=O)N[C@@H]2CCN3CCc4c([nH]c5ccccc45)[C@@H]3C2)cc1`, in the data set with Rattus norvegicus [1], the Activity was -31 mmHg.
For the compound `c1ccc(NC2CCN3CCc4c([nH]c5ccccc45)[C@@H]3C2)cc1` (stereo partly drawn), in the data set with Rattus norvegicus [4], the Activity was -25 mmHg.
With `Cc1cccc(C(=O)N[C@@H]2CCN3CCc4c([nH]c5ccccc45)[C@@H]3C2)c1`, the Activity in the data set on Rattus norvegicus [1] was -49 mmHg.
